Active and inactive are the calls of the source. The calls are words filed in the database; no cut-off is given here.
How the values were obtained:
MDCK [1] = test: Cytotoxicity against MDCK cells assessed as reduction in cell viability at 10 uM after 40 hrs by CellTiter-Glo assay; format: cell-based, Canis lupus familiaris; conditions: dog
Summary of the method: (§1)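 Preliminary cytotoxicity screen in MDCK cells at 10 μM and 100 μM. Cells seeded overnight in DMEM with 10% FBS at 37 °C, 5% CO2, then exposed to compound for 40 h. CellTiter-Glo read-out, viability expressed as % of untreated control after background correction. Paclitaxel served as positive control.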

Influenza A virus [2] = test: Antiviral activity against Influenza A virus (A/WSN/33(H1N1)) infected in MDCK cells assessed as reduction in virus-induced cytopathic effect after 40 hrs by CellTiter-Glo assay; format: functional, organism-based; conditions: A/WSN/1933(H1N1)
Summary of the method: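 MDCK cells grown overnight in DMEM with 10% FBS at 37 °C, 5% CO2. Medium replaced with compound plus A/WSN/33 virus (MOI 0.1) in DMEM with 1% FBS, 2 μg/mL TPCK-trypsin and 1% DMSO final. After 40 h, CellTiter-Glo luminescence read as CPE. IC50 is the mean of ≥3 independent determinations with standard deviations.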

[3] = Cytotoxicity against MDCK cells assessed as reduction in cell viability after 40 hrs by CellTiter-Glo assay; format: cell-based, Canis lupus familiaris; conditions: dog
Summary of the method: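 MDCK cells seeded in DMEM with 10% FBS and cultured overnight at 37 °C, 5% CO2. Compounds added and incubated 40 h, then CellTiter-Glo viability measured. Viability % = background-corrected signal of treated well divided by control well, ×100. CC50 is the concentration giving 50% cell death.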

[4] = Selectivity index, ratio of CC50 for MDCK cells to IC50 for Influenza A virus (A/WSN/33(H1N1)) infected in MDCK cells; format: toxicity, cell-based; conditions: dog, read-out: Ratio CC50/IC50
Summary of the method: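 SI = CC50/IC50. CC50 comes from the 40 h CellTiter-Glo viability assay in uninfected MDCK cells. IC50 comes from the 40 h CellTiter-Glo CPE-reduction assay with A/WSN/33 at MOI 0.1.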

MDCK [5] = test: Cytotoxicity against MDCK cells assessed as reduction in cell viability at 100 uM after 40 hrs by CellTiter-Glo assay; format: cell-based, Canis lupus familiaris; conditions: dog; summary of the method: as §1
Influenza A virus [6] = test: Antiviral activity against Influenza A virus (A/WSN/33(H1N1)) infected in MDCK cells assessed as reduction in virus-induced cytopathic effect up to 100 uM after 40 hrs by microscopic method; format: functional, organism-based; conditions: A/WSN/1933(H1N1)
Summary of the method: (§2)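 MDCK cultures were set up as in the CPE assay: compound with or without A/WSN/33 infection (MOI 0.1), DMEM with 1% FBS and TPCK-trypsin. At 40 h post-infection, wells carrying compound up to 100 μM were inspected microscopically. Scored features were cell aggregation and detachment from the dish.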

MDCK [7] = test: Cytotoxicity against MDCK cells assessed as morphological changes up to 100 uM after 40 hrs by microscopic method; format: cell-based, Canis lupus familiaris; conditions: dog; summary of the method: as §2
Erythrocyte = test: Induction of haemagglutination in chicken RBC at 1.5 to 40 uM after 30 mins; format: cell-based, Gallus gallus; conditions: 0.5 h
Summary of the method: (§3)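 Hemagglutination assay. Freshly prepared 1% v/v chicken RBCs in saline were then added. After 30 min at room temperature, RBC aggregation was scored visually. Anti-HA antibody was the reference.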

[8] = target: Hemagglutinin (Influenza A virus) (UniProt B4URE7); test: Inhibition of Influenza A virus (A/WSN/33(H1N1)) HA-mediated haemagglutination in chicken RBC at 1.5 to 40 uM after 30 mins; format: cell-based; conditions: Influenza A virus (A/WSN/1933(H1N1)); summary of the method: as §3
[9] = target: Neuraminidase (Influenza A virus (strain A/Wilson-Smith/1933 H1N1) (Influenza A virus(strain A/WS/1933 H1N1))) (UniProt P03470); test: Inhibition of Influenza A virus (A/WSN/33(H1N1)) NA up to 100 uM using 4-MUNANA as substrate after 30 mins by fluorescence spectrophotometric assay; conditions: Influenza A virus (A/WSN/1933(H1N1))
Summary of the method: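 NA activity was measured with A/WSN/33 virus as the enzyme source, mixed with compound and 20 μM MUNANA in 32.5 mM MES (4 mM CaCl2, pH 6.5). Incubated 30 min at 37 °C, then stopped with 34 mM NaOH. Fluorescent product read at ex 360 nm / em 460 nm.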

[10] = Inhibition of Influenza virus NA; design: species or system unidentified influenza virus

Sequence of Hemagglutinin (Influenza A virus) (B4URE7 as listed by the source): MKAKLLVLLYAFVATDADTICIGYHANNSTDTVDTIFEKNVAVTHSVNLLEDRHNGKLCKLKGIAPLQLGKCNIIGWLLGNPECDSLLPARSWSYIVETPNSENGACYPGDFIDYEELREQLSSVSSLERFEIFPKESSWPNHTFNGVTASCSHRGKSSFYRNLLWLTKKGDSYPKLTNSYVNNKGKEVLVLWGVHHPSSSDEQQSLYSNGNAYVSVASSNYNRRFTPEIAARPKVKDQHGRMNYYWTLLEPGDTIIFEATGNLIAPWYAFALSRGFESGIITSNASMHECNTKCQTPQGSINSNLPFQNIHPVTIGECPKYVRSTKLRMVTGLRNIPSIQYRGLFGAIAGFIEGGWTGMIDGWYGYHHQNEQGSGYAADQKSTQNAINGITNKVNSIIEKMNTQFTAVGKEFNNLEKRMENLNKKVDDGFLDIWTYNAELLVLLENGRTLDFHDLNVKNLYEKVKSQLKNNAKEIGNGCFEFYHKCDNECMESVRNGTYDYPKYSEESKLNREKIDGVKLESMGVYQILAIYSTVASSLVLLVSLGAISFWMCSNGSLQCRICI
Sequence of Neuraminidase (Influenza A virus (strain A/Wilson-Smith/1933 H1N1) (Influenza A virus(strain A/WS/1933 H1N1))) (P03470 whole entry): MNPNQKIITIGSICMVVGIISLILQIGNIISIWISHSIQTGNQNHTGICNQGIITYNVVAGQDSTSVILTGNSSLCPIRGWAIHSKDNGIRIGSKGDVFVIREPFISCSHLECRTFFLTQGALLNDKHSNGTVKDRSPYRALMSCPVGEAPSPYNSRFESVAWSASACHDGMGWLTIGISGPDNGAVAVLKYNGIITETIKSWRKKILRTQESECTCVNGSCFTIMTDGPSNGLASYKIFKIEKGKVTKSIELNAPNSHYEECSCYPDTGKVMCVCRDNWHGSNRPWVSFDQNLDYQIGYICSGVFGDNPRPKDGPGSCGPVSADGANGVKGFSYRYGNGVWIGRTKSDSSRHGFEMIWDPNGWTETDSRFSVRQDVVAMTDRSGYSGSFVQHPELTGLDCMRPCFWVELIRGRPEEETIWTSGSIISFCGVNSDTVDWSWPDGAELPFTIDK

SMILES | Activity (MDCK [1]) | IC50 (Influenza A virus [2]) [µM] | CC50 at 40 h [3] [µM] | selectivity ratio [4] | Activity (MDCK [5]) | other results
COC(=O)C1=C[C@H](NC(=O)[C@]23CCC(C)(C)C[C@H]2C2=CC[C@@H]4[C@@]5(C)CC[C@H](O)C(C)(C)[C@@H]5CC[C@@]4(C)[C@]2(C)C[C@H]3O)[C@@H](NC(C)=O)[C@H]([C@H](O)[C@H](O)CO)O1 | Non-Toxic | 40.5 | > 200 | > 4.9 |  | 
COc1cc(/C=C/C(=O)CC(=O)/C=C/c2ccc(O)c(OC)c2)ccc1O [CURCUMIN] |  | 6.7 |  | 7.2 |  | 
COC(=O)C1=C[C@H](NC(=O)[C@]23CCC(C)(C)C[C@H]2C2=CC[C@@H]4[C@@]5(C)CC[C@H](O)C(C)(C)[C@@H]5CC[C@@]4(C)[C@]2(C)C[C@H]3O)[C@@H](NC(C)=O)[C@H]([C@H](OC(C)=O)[C@@H](COC(C)=O)OC(C)=O)O1 | Non-Toxic | 15.5 | > 200 | > 32.3 |  | 
C=C(C)[C@@H]1CC[C@]2(C(=O)NCc3cn([C@H]4C=C(C(=O)OC)O[C@@H]([C@H](O)[C@H](O)CO)[C@@H]4NC(C)=O)nn3)CC[C@]3(C)[C@H](CC[C@@H]4[C@@]5(C)CC[C@H](O)C(C)(C)[C@@H]5CC[C@]43C)[C@@H]12 | Non-Toxic | > 100 |  |  |  | 
C=C(C)[C@@H]1CC[C@]2(C(=O)N[C@H]3C=C(C(=O)OC)O[C@@H]([C@H](OC(C)=O)[C@@H](COC(C)=O)OC(C)=O)[C@@H]3NC(C)=O)CC[C@]3(C)[C@H](CC[C@@H]4[C@@]5(C)CC[C@H](O)C(C)(C)[C@@H]5CC[C@]43C)[C@@H]12 | Non-Toxic | > 100 |  |  |  | 
COC(=O)C1=C[C@H](NC(=O)[C@]23CCC(C)(C)C[C@H]2C2=CC[C@@H]4[C@@]5(C)CC[C@H](O)C(C)(C)[C@@H]5CC[C@@]4(C)[C@]2(C)CC3)[C@@H](NC(C)=O)[C@H]([C@H](O)[C@H](O)CO)O1 | Non-Toxic |  |  |  | Toxic | 
COC(=O)C1=C[C@H](NC(=O)[C@]23CCC(C)(C)C[C@H]2C2=CC[C@@H]4[C@@]5(C)CC[C@H](O)C(C)(C)[C@@H]5CC[C@@]4(C)[C@]2(C)CC3)[C@@H](NC(C)=O)[C@H]([C@H](OC(C)=O)[C@@H](COC(C)=O)OC(C)=O)O1 | Non-Toxic | 8.3 | 188 | 22.7 |  | Activity (Influenza A virus [6]): Active; Activity (MDCK [7]): Non-Toxic; Activity (Erythrocyte): Non-Toxic; inhibition [8]: Active; inhibition [9]: inactive
COC(=O)C1=C[C@H](n2cc(CNC(=O)[C@]34CCC(C)(C)C[C@H]3C3=CC[C@@H]5[C@@]6(C)CC[C@H](O)C(C)(C)[C@@H]6CC[C@@]5(C)[C@]3(C)C[C@H]4O)nn2)[C@@H](NC(C)=O)[C@H]([C@H](O)[C@H](O)CO)O1 | Non-Toxic | 55 | > 200 | > 3.6 |  | 
COC(=O)C1=C[C@H](n2cc(CNC(=O)[C@]34CCC(C)(C)C[C@H]3C3=CC[C@@H]5[C@@]6(C)CC[C@H](O)C(C)(C)[C@@H]6CC[C@@]5(C)[C@]3(C)C[C@H]4O)nn2)[C@@H](NC(C)=O)[C@H]([C@H](OC(C)=O)[C@@H](COC(C)=O)OC(C)=O)O1 | Non-Toxic | > 100 |  |  | Toxic | 
C=C(C)[C@@H]1CC[C@]2(C(=O)NCc3cn([C@H]4C=C(C(=O)OC)O[C@@H]([C@H](OC(C)=O)[C@@H](COC(C)=O)OC(C)=O)[C@@H]4NC(C)=O)nn3)CC[C@]3(C)[C@H](CC[C@@H]4[C@@]5(C)CC[C@H](O)C(C)(C)[C@@H]5CC[C@]43C)[C@@H]12 | Non-Toxic |  |  |  | Toxic | 
COC(=O)C1=C[C@H](n2cc(CNC(=O)[C@]34CCC(C)(C)C[C@H]3C3=CC[C@@H]5[C@@]6(C)CC[C@H](O)C(C)(C)[C@@H]6CC[C@@]5(C)[C@]3(C)CC4)nn2)[C@@H](NC(C)=O)[C@H]([C@H](OC(C)=O)[C@@H](COC(C)=O)OC(C)=O)O1 | Non-Toxic |  |  |  | Toxic | 
CC(=O)N[C@H]1[C@H]([C@H](O)[C@H](O)CO)OC(C(=O)O)=C[C@@H]1O [NEU5AC2EN] |  |  |  |  |  | Ki [10]: 4 µM
COC(=O)C1=C[C@H](n2cc(CNC(=O)[C@]34CC[C@@H](C)[C@H](C)[C@H]3C3=CC[C@@H]5[C@@]6(C)CC[C@H](O)C(C)(C)[C@@H]6CC[C@@]5(C)[C@]3(C)CC4)nn2)[C@@H](NC(C)=O)[C@H]([C@H](O)[C@H](O)CO)O1 | Non-Toxic | > 100 |  |  | Toxic | 
COC(=O)C1=C[C@@H](n2cc(CNC(=O)[C@]34CC[C@@H](C)[C@H](C)[C@H]3C3=CC[C@@H]5[C@@]6(C)CC[C@H](O)C(C)(C)[C@@H]6CC[C@@]5(C)[C@]3(C)CC4)nn2)[C@@H](NC(C)=O)[C@H]([C@H](O)[C@H](O)CO)O1 | Non-Toxic | > 100 |  |  | Toxic | 
C=C(C)[C@@H]1CC[C@]2(C(=O)N[C@H]3C=C(C(=O)OC)O[C@@H]([C@H](O)[C@H](O)CO)[C@@H]3NC(C)=O)CC[C@]3(C)[C@H](CC[C@@H]4[C@@]5(C)CC[C@H](O)C(C)(C)[C@@H]5CC[C@]43C)[C@@H]12 | Non-Toxic | > 100 |  |  |  | 
COC(=O)C1=C[C@H](NC(=O)[C@]23CC[C@@H](C)[C@H](C)[C@H]2C2=CC[C@@H]4[C@@]5(C)CC[C@H](O)C(C)(C)[C@@H]5CC[C@@]4(C)[C@]2(C)CC3)[C@H](NC(C)=O)[C@H]([C@H](OC(C)=O)[C@@H](COC(C)=O)OC(C)=O)O1 | Non-Toxic | 19.2 | 136 | 7.1 | Non-Toxic | 
COC(=O)C1=C[C@H](n2cc(CNC(=O)[C@]34CCC(C)(C)C[C@H]3C3=CC[C@@H]5[C@@]6(C)CC[C@H](O)C(C)(C)[C@@H]6CC[C@@]5(C)[C@]3(C)CC4)nn2)[C@@H](NC(C)=O)[C@H]([C@H](O)[C@H](O)CO)O1 | Non-Toxic | 28.3 | > 200 | > 7.1 |  | 
COC(=O)C1=C[C@@H](n2cc(CNC(=O)[C@]34CCC(C)(C)C[C@H]3C3=CC[C@@H]5[C@@]6(C)CC[C@H](O)C(C)(C)[C@@H]6CC[C@@]5(C)[C@]3(C)CC4)nn2)[C@@H](NC(C)=O)[C@H]([C@H](O)[C@H](O)CO)O1 | Non-Toxic | > 100 |  |  |  | 
COC(=O)C1=C[C@H](NC(=O)[C@]23CC[C@@H](C)[C@H](C)[C@H]2C2=CC[C@@H]4[C@@]5(C)CC[C@H](O)C(C)(C)[C@@H]5CC[C@@]4(C)[C@]2(C)CC3)[C@@H](NC(C)=O)[C@H]([C@H](O)[C@H](O)CO)O1 | Non-Toxic |  |  |  | Toxic | 
COC(=O)C1=C[C@H](n2cc(CNC(=O)[C@]34CC[C@@H](C)[C@H](C)[C@H]3C3=CC[C@@H]5[C@@]6(C)CC[C@H](O)C(C)(C)[C@@H]6CC[C@@]5(C)[C@]3(C)CC4)nn2)[C@@H](NC(C)=O)[C@H]([C@H](OC(C)=O)[C@@H](COC(C)=O)OC(C)=O)O1 | Non-Toxic |  |  |  | Toxic | 

From ChEMBL document CHEMBL4261546, “Synthesis of novel pentacyclic triterpene-Neu5Ac2en derivatives and investigation of their in vitro anti-influenza entry activity” (Medchemcomm, 2017)
